{
  "source": "ChEMBL document CHEMBL4138085",
  "about": "“Design, synthesis and antimicrobial evaluation of novel benzimidazole-incorporated sulfonamide analogues” (Eur J Med Chem, 2017)",
  "key": {"Candida albicans": {"system": "Candida albicans", "assay": "Antifungal activity against Candida albicans ATCC 76615 after 24 hrs by NCCLS two fold broth microdilution method", "format": "functional", "conditions": "ATCC 76615, 24 h", "how_it_was_run": "(§1)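 Two-fold serial microdilution following NCCLS. A spore suspension in sterile distilled water was prepared from one-day-old cultures grown on Sabouraud agar and adjusted to a final 1–5 × 10^3 spores/mL. DMSO stocks were diluted in RPMI 1640 to eleven concentrations (0.5–512 µg/mL), inoculated and held at 35 °C for 24 h. Growth was read visually and spectrophotometrically, MIC was the lowest concentration with complete inhibition, and runs were in triplicate.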"}, "Cyberlindnera jadinii": {"system": "Cyberlindnera jadinii", "assay": "Antifungal activity against Candida utilis after 24 hrs by NCCLS two fold broth microdilution method", "format": "functional", "conditions": "Williopsis jadinii", "how_it_was_run": "as §1"}, "Saccharomyces cerevisiae": {"system": "Saccharomyces cerevisiae", "assay": "Antifungal activity against Saccharomyces cerevisiae after 24 hrs by NCCLS two fold broth microdilution method", "format": "functional", "how_it_was_run": "as §1"}, "Pichia norvegensis": {"system": "Pichia norvegensis", "assay": "Antifungal activity against Candida mycoderma after 24 hrs by NCCLS two fold broth microdilution method", "format": "functional"}, "Salmonella typhi": {"system": "Salmonella typhi", "assay": "Antibacterial activity against Bacillus typhi after 24 hrs by NCCLS two fold broth microdilution method", "format": "functional, Salmonella enterica subsp. enterica serovar Typhi", "conditions": "Salmonella enterica", "how_it_was_run": "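Two-fold serial broth microdilution per NCCLS. DMSO stocks diluted in Mueller–Hinton broth to 512, 256, 128, 64, 32, 16, 8, 4, 2, 1, 0.5 µg/mL. Chloromycin and norfloxacin as reference drugs; DMSO with inoculum, no drug, as solvent control. Incubation 37 °C for 24 h. Growth read visually and spectrophotometrically. MIC is the lowest concentration completely inhibiting growth; triplicate.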"}, "Escherichia coli": {"system": "Escherichia coli", "assay": "Antibacterial activity against Escherichia coli ATCC 8099 after 24 hrs by NCCLS two fold broth microdilution method", "format": "functional", "conditions": "ATCC 8099, 24 h", "how_it_was_run": "(§2)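 Two-fold serial broth microdilution in 96-well plates following NCCLS. Plates were inoculated and incubated at 37 °C for 24 h, with growth read visually and spectrophotometrically. MIC was taken as the lowest concentration giving complete growth inhibition. Run in triplicate, with a DMSO-plus-inoculum solvent control.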"}, "Staphylococcus aureus [1]": {"system": "Staphylococcus aureus", "assay": "Antibacterial activity against methicillin-resistant Staphylococcus aureus N315 after 24 hrs by NCCLS two fold broth microdilution method", "format": "functional", "conditions": "N315, 24 h", "how_it_was_run": "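Two-fold serial broth microdilution per NCCLS. Chloromycin and norfloxacin as reference drugs; DMSO with inoculum, no drug, as solvent control. Incubation 37 °C for 24 h. Growth read visually and spectrophotometrically. MIC is the lowest concentration completely inhibiting growth; triplicate.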"}, "Bacillus": {"system": "Bacillus", "assay": "Antibacterial activity against Bacillus proteus ATCC 13315 after 24 hrs by NCCLS two fold broth microdilution method", "format": "functional", "conditions": "ATCC 13315, 24 h", "how_it_was_run": "as §2, with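 “NCCLS. Compounds were dissolved in DMSO as stocks, then diluted in Mueller–Hinton broth to final concentrations of 0.5–512 µg/mL.” for “NCCLS.”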"}, "Bacillus subtilis": {"system": "Bacillus subtilis", "assay": "Antibacterial activity against Bacillus subtilis ATCC 21216 after 24 hrs by NCCLS two fold broth microdilution method", "format": "functional", "conditions": "ATCC 21216, 24 h", "how_it_was_run": "as §2, with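 “NCCLS. Compounds were dissolved in DMSO as stocks, then diluted in Mueller–Hinton broth to final concentrations of 0.5–512 µg/mL.” for “NCCLS.”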"}, "Aspergillus flavus": {"system": "Aspergillus flavus", "assay": "Antifungal activity against Aspergillus flavus after 24 hrs by NCCLS two fold broth microdilution method", "format": "functional", "how_it_was_run": "as §1"}, "Micrococcus luteus": {"system": "Micrococcus luteus", "assay": "Antibacterial activity against Micrococcus luteus ATCC 4698 after 24 hrs by NCCLS two fold broth microdilution method", "format": "functional", "conditions": "NCTC 2665, 24 h", "how_it_was_run": "as §2, with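 “NCCLS. Compounds were dissolved in DMSO as stocks, then diluted in Mueller–Hinton broth to final concentrations of 0.5–512 µg/mL.” for “NCCLS.”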"}, "Staphylococcus aureus [2]": {"system": "Staphylococcus aureus", "assay": "Antibacterial activity against Staphylococcus aureus ATCC 25923 after 24 hrs by NCCLS two fold broth microdilution method", "format": "functional", "conditions": "ATCC 25923, 24 h", "how_it_was_run": "as §2, with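 “NCCLS. Compounds were dissolved in DMSO as stocks, then diluted in Mueller–Hinton broth to final concentrations of 0.5–512 µg/mL.” for “NCCLS.”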"}, "Pseudomonas aeruginosa": {"system": "Pseudomonas aeruginosa", "assay": "Antibacterial activity against Pseudomonas aeruginosa ATCC 27853 after 24 hrs by NCCLS two fold broth microdilution method", "format": "functional", "conditions": "ATCC 27853, 24 h", "how_it_was_run": "as §2"}},
  "data": [
    {"smiles": "CCn1c(CS(=O)(=O)c2ccc(NC(C)=O)cc2)nc2ccccc21", "values": [
      {"measurement": "MIC", "setting": "Candida albicans", "value": 64, "unit": "µg/mL"},
      {"measurement": "MIC", "setting": "Cyberlindnera jadinii", "value": 64, "unit": "µg/mL"},
      {"measurement": "MIC", "setting": "Saccharomyces cerevisiae", "value": 512, "unit": "µg/mL"},
      {"measurement": "MIC", "setting": "Pichia norvegensis", "value": 256, "unit": "µg/mL"},
      {"measurement": "MIC", "setting": "Salmonella typhi", "value": 64, "unit": "µg/mL"},
      {"measurement": "MIC", "setting": "Escherichia coli", "value": 256, "unit": "µg/mL"},
      {"measurement": "MIC", "setting": "Staphylococcus aureus [1]", "value": 128, "unit": "µg/mL"},
      {"measurement": "MIC", "setting": "Bacillus", "value": 64, "unit": "µg/mL"},
      {"measurement": "MIC", "setting": "Bacillus subtilis", "value": 32, "unit": "µg/mL"},
      {"measurement": "MIC", "setting": "Aspergillus flavus", "value": 64, "unit": "µg/mL"},
      {"measurement": "MIC", "setting": "Micrococcus luteus", "value": 128, "unit": "µg/mL"},
      {"measurement": "MIC", "setting": "Staphylococcus aureus [2]", "value": 128, "unit": "µg/mL"},
      {"measurement": "MIC", "setting": "Pseudomonas aeruginosa", "value": 32, "unit": "µg/mL"}
    ]},
    {"smiles": "CCCCCCCn1c(CS(=O)(=O)c2ccc(N)cc2)nc2ccccc21", "values": [
      {"measurement": "MIC", "setting": "Candida albicans", "value": 512, "unit": "µg/mL"},
      {"measurement": "MIC", "setting": "Cyberlindnera jadinii", "value": 512, "unit": "µg/mL"},
      {"measurement": "MIC", "setting": "Saccharomyces cerevisiae", "value": 64, "unit": "µg/mL"},
      {"measurement": "MIC", "setting": "Pichia norvegensis", "value": 512, "unit": "µg/mL"},
      {"measurement": "MIC", "setting": "Salmonella typhi", "value": 512, "unit": "µg/mL"},
      {"measurement": "MIC", "setting": "Escherichia coli", "value": 512, "unit": "µg/mL"},
      {"measurement": "MIC", "setting": "Staphylococcus aureus [1]", "value": 512, "unit": "µg/mL"},
      {"measurement": "MIC", "setting": "Bacillus", "value": 512, "unit": "µg/mL"},
      {"measurement": "MIC", "setting": "Bacillus subtilis", "value": 512, "unit": "µg/mL"},
      {"measurement": "MIC", "setting": "Aspergillus flavus", "value": 512, "unit": "µg/mL"},
      {"measurement": "MIC", "setting": "Micrococcus luteus", "value": 128, "unit": "µg/mL"},
      {"measurement": "MIC", "setting": "Staphylococcus aureus [2]", "value": 512, "unit": "µg/mL"},
      {"measurement": "MIC", "setting": "Pseudomonas aeruginosa", "value": 512, "unit": "µg/mL"}
    ]},
    {"smiles": "CCCn1c(CS(=O)(=O)c2ccc(N)cc2)nc2ccccc21", "values": [
      {"measurement": "MIC", "setting": "Candida albicans", "value": 64, "unit": "µg/mL"},
      {"measurement": "MIC", "setting": "Cyberlindnera jadinii", "value": 64, "unit": "µg/mL"},
      {"measurement": "MIC", "setting": "Saccharomyces cerevisiae", "value": 32, "unit": "µg/mL"},
      {"measurement": "MIC", "setting": "Pichia norvegensis", "value": 4, "unit": "µg/mL"},
      {"measurement": "MIC", "setting": "Salmonella typhi", "value": 32, "unit": "µg/mL"},
      {"measurement": "MIC", "setting": "Escherichia coli", "value": 64, "unit": "µg/mL"},
      {"measurement": "MIC", "setting": "Staphylococcus aureus [1]", "value": 128, "unit": "µg/mL"},
      {"measurement": "MIC", "setting": "Bacillus", "value": 256, "unit": "µg/mL"},
      {"measurement": "MIC", "setting": "Bacillus subtilis", "value": 32, "unit": "µg/mL"},
      {"measurement": "MIC", "setting": "Aspergillus flavus", "value": 8, "unit": "µg/mL"},
      {"measurement": "MIC", "setting": "Micrococcus luteus", "value": 256, "unit": "µg/mL"},
      {"measurement": "MIC", "setting": "Staphylococcus aureus [2]", "value": 256, "unit": "µg/mL"},
      {"measurement": "MIC", "setting": "Pseudomonas aeruginosa", "value": 256, "unit": "µg/mL"}
    ]},
    {"smiles": "Nc1ccc(S(=O)(=O)Cc2nc3ccccc3n2Cc2cccc(Cl)c2)cc1", "values": [
      {"measurement": "MIC", "setting": "Candida albicans", "value": 512, "unit": "µg/mL"},
      {"measurement": "MIC", "setting": "Cyberlindnera jadinii", "value": 512, "unit": "µg/mL"},
      {"measurement": "MIC", "setting": "Saccharomyces cerevisiae", "value": 256, "unit": "µg/mL"},
      {"measurement": "MIC", "setting": "Pichia norvegensis", "value": 512, "unit": "µg/mL"},
      {"measurement": "MIC", "setting": "Salmonella typhi", "value": 512, "unit": "µg/mL"},
      {"measurement": "MIC", "setting": "Escherichia coli", "value": 32, "unit": "µg/mL"},
      {"measurement": "MIC", "setting": "Staphylococcus aureus [1]", "value": 512, "unit": "µg/mL"},
      {"measurement": "MIC", "setting": "Bacillus", "value": 256, "unit": "µg/mL"},
      {"measurement": "MIC", "setting": "Bacillus subtilis", "value": 512, "unit": "µg/mL"},
      {"measurement": "MIC", "setting": "Aspergillus flavus", "value": 16, "unit": "µg/mL"},
      {"measurement": "MIC", "setting": "Micrococcus luteus", "value": 256, "unit": "µg/mL"},
      {"measurement": "MIC", "setting": "Staphylococcus aureus [2]", "value": 32, "unit": "µg/mL"},
      {"measurement": "MIC", "setting": "Pseudomonas aeruginosa", "value": 256, "unit": "µg/mL"}
    ]}
  ]
}
